Consider 22 compounds from ChEMBL document CHEMBL1129032, “Synthesis and phospholipase A2 inhibitory activity of thielocin B3 derivatives” (J Med Chem, 1996).

For assay [1], the target named is Phospholipase A2 (Homo sapiens, UniProt P04054). The assay is described as follows: In vitro inhibition of human recombinant secretory Phospholipase A2 (group I). Summed up: (§1)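 PLA2 enzymes: recombinant human group I or II, or group II purified from rat platelets (single ~14 kDa band on SDS-PAGE). Substrate was 1-palmitoyl-2-[1-14C]linoleoyl-PE diluted with egg-yolk PE to 2000 dpm/nmol. Reaction started by adding enzyme, adjusted so hydrolysis stayed below 20%. Compounds in DMSO (2% final) against a DMSO control. IC50 read graphically from % inhibition vs log concentration, three independent experiments in duplicate.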

Assay [2] deals with T1, Phospholipase A2, membrane associated (Rattus norvegicus, UniProt P14423).
T1 sequence (P14423 whole entry): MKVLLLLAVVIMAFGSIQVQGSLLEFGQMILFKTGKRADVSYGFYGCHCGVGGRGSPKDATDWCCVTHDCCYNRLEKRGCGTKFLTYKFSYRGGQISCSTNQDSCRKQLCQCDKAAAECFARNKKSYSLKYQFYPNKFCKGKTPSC
Briefly: In vitro inhibition of rat secretory Phospholipase A2 (group II). In outline: as §1

The target in assay [3] is T2, Phospholipase A2, membrane associated (Homo sapiens, UniProt P14555).
T2 sequence (P14555 whole entry): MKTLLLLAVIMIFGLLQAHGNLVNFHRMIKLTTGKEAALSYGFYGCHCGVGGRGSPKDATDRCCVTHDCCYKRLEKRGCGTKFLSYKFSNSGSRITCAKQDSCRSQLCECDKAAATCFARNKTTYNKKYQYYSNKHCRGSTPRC
The assay is described as follows: In vitro inhibition of human recombinant secretory Phospholipase A2 (group II). Summed up: as §1

The species entered for assay [4] is Rattus norvegicus. Briefly: Inhibition of A-23187 stimulated Arachidonic acid production from rat platelets by 10 uM. It counts as functional. More on the design: scale not given: the % may be the effect or the level left. Summed up:
(§2)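 Rat platelets from citrate-dextrose blood with PGE1 were sedimented and labelled with [3H]AA (20 µCi/mL, 2.0 h, room temperature), gel-filtered, and used at 5 × 10^8 cells/mL. Stimulation used A23187 2 µM (DMSO 0.4%) plus compound (DMSO 0.2%), stopped with 0.1 N HCl. [3H]AA and [3H]TXB2 were separated by TLC and counted. Result given as % of A23187-induced increase over DMSO control, mean ± SEM of three experiments.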

For assay [5], the species on record is Rattus norvegicus. Briefly: Inhibition of A-23187 stimulated Thromboxane B2 production from rat platelets by 10 uM. It counts as functional. Also noted: scale not given: the % may be the effect or the level left. Summed up: as §2
Assay [6] addresses T2, Phospholipase A2, membrane associated. Briefly: In vitro inhibition of human recombinant secretory Phospholipase A2 (group II); No inhibition. In outline: as §1
The target of assay [7] is T1, Phospholipase A2, membrane associated. Briefly: In vitro inhibition of rat secretory Phospholipase A2 (group II); No inhibition. In outline: as §1

Each structure is given as a SMILES string. Some results are limits rather than exact numbers.

Phospholipase A2, sequence (P04054 whole entry): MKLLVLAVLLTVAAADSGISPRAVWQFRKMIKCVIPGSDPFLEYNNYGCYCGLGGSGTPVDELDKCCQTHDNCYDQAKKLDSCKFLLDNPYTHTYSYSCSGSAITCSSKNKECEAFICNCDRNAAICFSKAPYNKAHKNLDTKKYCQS

Turning to `COc1c(C)c(OC(=O)c2c(C)c(C)c(OC(=O)CCC(=O)Oc3c(C)c(C)c(C(=O)Oc4c(C)c(C)c(C(=O)O)c(OC)c4C)c(OC)c3C)c(C)c2OC)c(C)c(C)c1C(=O)O`, the results for the IC50 in assay [1], in assay [2] and in assay [3] were 60000 nM, 40 nM and 940 nM, respectively.

Consider `COc1ccc(Sc2ccc(OC)c(C(=O)Oc3c(C)c(C)c(C(=O)Oc4c(C)c(C)c(C(=O)O)c(OC)c4C)c(OC)c3C)c2)cc1C(=O)Oc1c(C)c(C)c(C(=O)Oc2c(C)c(C)c(C(=O)O)c(OC)c2C)c(OC)c1C`, for which the IC50 in assay [1] worked out at 55000 nM; in assay [2], 49 nM; in assay [3], 130 nM. For the same compound, the Activity in assay [4] came out at 2.8%; in assay [5], 0%.

Take `COc1c(C)c(OC)c(C(=O)Oc2c(C)c(C)c(C(=O)O)c(OC)c2C)c(C)c1Cc1c(C)c(C(=O)Oc2c(C)c(C)c(C(=O)O)c(OC)c2C)c(OC)c(C)c1OC`: the IC50 stood at 90000 nM in assay [1], 4600 nM in assay [2] and 2800 nM in assay [3].

Take `COc1ccc(Sc2ccc(OC)c(C(=O)Oc3c(C)c(C)c(C(=O)Oc4c(C)c(C)c(C(=O)O)c(OC)c4C)c(OC)c3C)c2)cc1C(=O)O`: the IC50 stood at 100000 nM in assay [1], 2100 nM in assay [2] and 4100 nM in assay [3].

For the compound `COc1c(C)c(OC(=O)c2c(C)c(C)c(OC(=O)c3cc(=O)cc(C(=O)Oc4c(C)c(C)c(C(=O)Oc5c(C)c(C)c(C(=O)O)c(OC)c5C)c(OC)c4C)o3)c(C)c2OC)c(C)c(C)c1C(=O)O`, the IC50 came to 100000 nM in assay [1], 880 nM in assay [2] and 5800 nM in assay [3]. The Activity in assay [4] is 55.2%; in assay [5], 46.3%.

Take `COc1c(C)c(OC(=O)c2c(C)c(C)c(OC(=O)/C=C/C(=O)Oc3c(C)c(C)c(C(=O)Oc4c(C)c(C)c(C(=O)O)c(OC)c4C)c(OC)c3C)c(C)c2OC)c(C)c(C)c1C(=O)O`: the concentration for half-maximal inhibition (IC50) in assay [1] was more than 100000 nM; in assay [2] it was 330 nM; in assay [3] it was 2200 nM. Besides, the Activity was 70.7% in assay [4] and 65.8% in assay [5].

As for `COc1c(C)c(OC(=O)c2c(C)c(C)c(OC(=O)c3cccc(C(=O)Oc4c(C)c(C)c(C(=O)Oc5c(C)c(C)c(C(=O)O)c(OC)c5C)c(OC)c4C)c3)c(C)c2OC)c(C)c(C)c1C(=O)O`, the 50% inhibitory concentration (IC50) is more than 100000 nM in assay [1], 120 nM in assay [2] and 230 nM in assay [3]. The Activity in assay [4] worked out at 49.2%; in assay [5] it was 0.1%.

`COc1c(C)c(OC)c(C(=O)Oc2c(C)c(C)c(C(=O)Oc3c(C)c(C)c(C(=O)O)c(OC)c3C)c(OC)c2C)c(C)c1Cc1c(C)c(C(=O)Oc2c(C)c(C)c(C(=O)Oc3c(C)c(C)c(C(=O)O)c(OC)c3C)c(OC)c2C)c(OC)c(C)c1OC`: the results for the IC50 in assay [1], in assay [2] and in assay [3] were more than 100000 nM, 130 nM and 190 nM, respectively.

With `Cc1c(O)c(Cc2c(C)c(C(=O)Oc3c(C)c(C)c(C(=O)Oc4c(C)c(C)c(C(=O)O)c(O)c4C)c(O)c3C)c(O)c(C)c2O)c(C)c(C(=O)Oc2c(C)c(C)c(C(=O)Oc3c(C)c(C)c(C(=O)O)c(O)c3C)c(O)c2C)c1O`, the concentration for half-maximal inhibition (IC50) in assay [1] was more than 100000 nM; in assay [2], 950 nM; in assay [3], 2400 nM.

Take `COc1c(C)c(OC(=O)c2c(C)c(C)c(OC(=O)c3c(C)c(CN[C@@H](C)c4ccccc4)c(O)c(C)c3O)c(C)c2OC)c(C)c(C)c1C(=O)O`: the values for the IC50 in assay [1], in assay [2] and in assay [3] were 60000 nM, 360 nM and 840 nM, respectively.

As for `COc1c(C)c(OC)c(C(=O)O)c(C)c1Cc1c(C)c(C(=O)Oc2c(C)c(C)c(C(=O)Oc3c(C)c(C)c(C(=O)O)c(OC)c3C)c(OC)c2C)c(OC)c(C)c1OC`, the IC50 in assay [1] is more than 100000 nM; in assay [2] it was 3000 nM; in assay [3] it was 3000 nM.

On to `COc1cc(OC)c(C(=O)Oc2c(C)c(C)c(C(=O)Oc3c(C)c(C)c(C(=O)O)c(OC)c3C)c(OC)c2C)cc1Oc1cc(C)c(OC)c(C(=O)Oc2c(C)c(C)c(C(=O)Oc3c(C)c(C)c(C(=O)O)c(OC)c3C)c(OC)c2C)c1`, for which the IC50 in assay [1] came to 6600 nM; in assay [2] it was 35 nM; in assay [3], 240 nM. Also, the Activity in assay [4] was found to be 19.7%; in assay [5], 0%.

For the compound `COc1ccc(S(=O)(=O)c2ccc(OC)c(C(=O)Oc3c(C)c(C)c(C(=O)Oc4c(C)c(C)c(C(=O)O)c(OC)c4C)c(OC)c3C)c2)cc1C(=O)Oc1c(C)c(C)c(C(=O)Oc2c(C)c(C)c(C(=O)O)c(OC)c2C)c(OC)c1C`, the results for the IC50 in assay [1], in assay [2] and in assay [3] were 9000 nM, 50 nM and 69 nM, respectively.

Consider `COc1ccc(Sc2ccc(OC)c(C(=O)Oc3c(C)c(C)c(C(=O)Oc4c(C)c(C)c(C(=O)OCOC(=O)C(C)(C)C)c(OC)c4C)c(OC)c3C)c2)cc1C(=O)Oc1c(C)c(C)c(C(=O)Oc2c(C)c(C)c(C(=O)OCOC(=O)C(C)(C)C)c(OC)c2C)c(OC)c1C`, for which the IC50 result in assay [6] was “Not Active”; in assay [1], more than 100000 nM; in assay [7], “Not Active”.

`COc1ccc(Oc2ccc(OC)c(C(=O)Oc3c(C)c(C)c(C(=O)Oc4c(C)c(C)c(C(=O)O)c(OC)c4C)c(OC)c3C)c2)cc1C(=O)Oc1c(C)c(C)c(C(=O)Oc2c(C)c(C)c(C(=O)O)c(OC)c2C)c(OC)c1C`: the IC50 in assay [1] was 6500 nM; in assay [2] it was 42 nM; in assay [3], 100 nM. The Activity in assay [4] is given as 9%; in assay [5], 0%.

For the compound `COc1ccc([S+]([O-])c2ccc(OC)c(C(=O)Oc3c(C)c(C)c(C(=O)Oc4c(C)c(C)c(C(=O)O)c(OC)c4C)c(OC)c3C)c2)cc1C(=O)Oc1c(C)c(C)c(C(=O)Oc2c(C)c(C)c(C(=O)O)c(OC)c2C)c(OC)c1C`, the IC50 was 11000 nM in assay [1], 120 nM in assay [2] and 260 nM in assay [3].

Consider `COc1ccc(Sc2ccc(OC)c(C(=O)Oc3c(C)c(C)c(C(=O)O)c(OC)c3C)c2)cc1C(=O)Oc1c(C)c(C)c(C(=O)O)c(OC)c1C`, for which the results for the IC50 in assay [1], in assay [2] and in assay [3] were more than 100000 nM, 2500 nM and 4800 nM, respectively.

Turning to `COc1ccc(Oc2ccc(OC)c(C(=O)Oc3c(C)c(C)c(C(=O)O)c(OC)c3C)c2)cc1C(=O)Oc1c(C)c(C)c(C(=O)O)c(OC)c1C`, the IC50 in assay [1] is more than 100000 nM; in assay [2], 3400 nM; in assay [3], 75000 nM.

With `CC1=C(CC/C(C)=C/CCC2=CC[C@H](C3=CC(=O)O[C@H]3O)O[C@H]2O)C(C)(C)CCC1` [MANOALIDE], the IC50 in assay [2] worked out at 2000 nM; in assay [3], 1500 nM.

Take `CCN(CC)CCCC(C)Nc1c2ccc(Cl)cc2nc2ccc(OC)cc12` (stereo not drawn) [QUINACRINE]: the results for the IC50 in assay [2] and in assay [3] were 320000 nM and 76000 nM, respectively.

With `COc1c(C)c(OC(=O)c2c(C)c(C)c(OC(=O)C3=C(C)[C@@](C)(O)C4(O)Oc5c(C)c(OC)c(C(=O)Oc6c(C)c(C)c(C(=O)O)c(OC)c6C)c(C)c5C[C@@]4(C)C3=O)c(C)c2OC)c(C)c(C)c1C(=O)O` (stereo partly drawn) [THIELOCIN A1], the values for the half-maximal inhibitory concentration (IC50) in assay [1], in assay [2] and in assay [3] were 135000 nM, 3.3 nM and 12000 nM, respectively.

Turning to `COc1c(C)c(OC(=O)c2c(C)c(C)c(OC(=O)c3c(C)cc(O)c(Cc4c(C)c(C(=O)Oc5c(C)c(C)c(C(=O)Oc6c(C)c(C)c(C(=O)O)c(OC)c6C)c(OC)c5C)c(O)c(C)c4O)c3O)c(C)c2OC)c(C)c(C)c1C(=O)O` [THIELOCIN B3], the IC50 was 18000 nM in assay [1], 12 nM in assay [2] and 76 nM in assay [3]. For the same compound, the Activity in assay [4] stood at 60.3%; in assay [5], 43.7%.
